Measurements published in ChEMBL document CHEMBL1687906, “Discovery of novel and potent orally active calcium-sensing receptor antagonists that stimulate pulselike parathyroid hormone secretion: synthesis and structure-activity relationships of tetrahydropyrazolopyrimidine derivatives” (J Med Chem, 2011).
pIC50: −log10 of the molar value. In brackets after ≈: the same amount, converted by molar mass. Activity calls are given as the source filed them. The rule behind the calls is not given here.

Key:
[1] = target: T1, Extracellular calcium-sensing receptor (Homo sapiens, UniProt P41180); assay: Inhibition of CaSR expressed in CHO cells incubated with compound for 10 mins measured after 1 hr by [35S]GTPgammaS binding assay; format: functional, cell-based
T1 sequence (P41180 whole entry): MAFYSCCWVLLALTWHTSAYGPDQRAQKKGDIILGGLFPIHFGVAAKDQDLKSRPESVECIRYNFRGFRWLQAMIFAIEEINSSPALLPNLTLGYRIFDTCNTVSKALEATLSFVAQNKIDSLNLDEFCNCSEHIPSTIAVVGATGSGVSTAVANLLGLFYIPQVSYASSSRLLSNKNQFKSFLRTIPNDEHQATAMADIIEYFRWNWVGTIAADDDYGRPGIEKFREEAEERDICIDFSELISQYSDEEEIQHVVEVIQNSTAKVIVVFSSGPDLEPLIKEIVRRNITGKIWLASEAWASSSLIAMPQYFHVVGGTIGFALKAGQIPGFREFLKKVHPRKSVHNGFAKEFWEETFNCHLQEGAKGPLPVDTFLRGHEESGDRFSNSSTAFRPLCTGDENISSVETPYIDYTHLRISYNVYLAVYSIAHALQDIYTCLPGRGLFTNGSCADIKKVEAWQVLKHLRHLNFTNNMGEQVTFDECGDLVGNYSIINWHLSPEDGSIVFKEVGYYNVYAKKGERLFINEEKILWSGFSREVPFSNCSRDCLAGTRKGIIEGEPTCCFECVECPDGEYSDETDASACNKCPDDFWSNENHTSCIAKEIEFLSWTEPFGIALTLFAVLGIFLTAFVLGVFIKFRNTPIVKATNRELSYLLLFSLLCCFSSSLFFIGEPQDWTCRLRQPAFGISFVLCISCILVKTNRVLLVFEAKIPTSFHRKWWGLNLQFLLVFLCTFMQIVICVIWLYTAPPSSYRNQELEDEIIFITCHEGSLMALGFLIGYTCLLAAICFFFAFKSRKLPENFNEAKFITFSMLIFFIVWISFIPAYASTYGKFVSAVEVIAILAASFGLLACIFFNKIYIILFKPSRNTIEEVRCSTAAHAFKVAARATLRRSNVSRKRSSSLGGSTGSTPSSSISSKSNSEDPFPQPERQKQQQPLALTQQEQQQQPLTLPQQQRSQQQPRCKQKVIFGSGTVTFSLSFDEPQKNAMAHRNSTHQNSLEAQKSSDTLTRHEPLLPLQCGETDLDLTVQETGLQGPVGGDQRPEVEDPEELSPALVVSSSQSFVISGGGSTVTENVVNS
Outline: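 Membranes from CaSR-expressing CHO cells preincubated with compound for 10 min. Binding then run 1 h at room temperature in 20 mM HEPES pH 7.4, 100 mM NaCl, 1 mM MgCl2, 167 μg/mL DTT, 5 μM GDP, 0.4 nM [35S]GTPγS and 6 mM CaCl2. Samples filtered through GF/C and washed with PBS; radioactivity counted by scintillation. IC50 obtained by nonlinear regression.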

[2] = Thermodynamic solubility of the compound in aqueous buffer containing 20 mmol/L sodium glycochenodeoxycholate at pH 6.8 by HPLC analysis; format: physicochemical; details: aqueous buffer with 20 mmol/L sodium glycochenodeoxycholate
Outline: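 Compound added to pH 6.8 aqueous buffer containing 20 mmol/L sodium glycochenodeoxycholate; after incubation, precipitate removed by filtration and filtrate concentration determined by HPLC.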

[3] = Metabolic stability in rat hepatic microsomes after 20 mins by HPLC/MS analysis; format: ADME; details: liver microsomes, read-out: Stability
Outline: (§1)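 Hepatic microsomes, 0.2 mg/mL protein, in 50 mmol/L potassium phosphate pH 7.4 with […] test compound. An NADPH-generating system (MgCl2, glucose-6-phosphate, β-NADP+, G6PDH) added at 10% of the reaction volume. Incubated at 37 °C for 0 and 20 min.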

[4] = Metabolic stability in human hepatic microsomes after 20 mins by HPLC/MS analysis; format: ADME; details: liver microsomes, read-out: Stability; outline: as §1
Rattus norvegicus [5] = assay: Induction of bone formation in osteopenic ovariectomized CD(SD)IGS rat model assessed as proximal tibia bone mineral density at 10 mg/kg, po administered once daily for 3 months measured after 1 day last post treatment (reference value: 649+/- 8 mg/cm3); format: functional
[6] = Cmax in Crl:CD(SD) rat at 10 mg/kg, po; format: ADME, organism-based; set-up: dose 10 mg/kg, route oral; details: in vivo
Outline: (§2)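 Nonfasted female Crl:CD(SD) rats, 12 weeks old, n = 3, given 10 mg/kg orally as a 0.5% methylcellulose suspension. Plasma collected at 0.25, 0.5, 1, 2, 4, 8 and 24 h, deproteinized with acetonitrile, diluted with 0.01 mol/L ammonium acetate. Drug measured by HPLC on an ODS column, ammonium acetate/acetonitrile 3/7, 40 °C, UV 262 nm.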

[7] = Mean residence time in Crl:CD(SD) rat at 10 mg/kg, po; format: ADME, organism-based; set-up: dose 10 mg/kg, route oral; details: in vivo; outline: as §2
[8] = AUC (0 to 24 hrs) in Crl:CD(SD) rat at 10 mg/kg, po; format: ADME, organism-based; set-up: time < 24 hr, dose 10 mg/kg, route oral; details: plasma; outline: as §2
Rattus norvegicus [9] = assay: Induction of bone formation in osteopenic ovariectomized CD(SD)IGS rat model assessed as distal femur BMD at 10 mg/kg, po administered once daily for 3 months measured after 1 day last post treatment (reference value: 622+/- 7 mg/cm3); format: functional
Rattus norvegicus [10] = assay: Induction of bone formation in osteopenic ovariectomized CD(SD)IGS rat model assessed as plasma osteocalcin level at 10 mg/kg, po administered once daily for 3 months measured after 2 months by RIA (reference value: 21.1+/- 2.4 ng/ml); format: functional
Caco-2 [11] = assay: Apparent permeability across apical to basolateral side in human Caco2 cells at 10 umol/L; format: ADME, cell-based; details: caco-2, 10 µM
Outline: (§3)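 Confluent Caco-2 monolayers on collagen-coated polycarbonate Transwell membranes. Buffer is HBSS with 10 mmol/L HEPES, 15 mmol/L glucose and 1% BSA, pH 7.3-7.5. Compound at 10 μmol/L dosed apically (A-to-B) or basolaterally (B-to-A), 37 °C, 5% CO2. Receivers sampled at 1 and 2 h. Lucifer yellow integrity check and cell-free blank run. LC/MS/MS read-out; Papp calculated; duplicates.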

Rattus norvegicus [12] = assay: Increase of PTH level in rat plasma at 10 mg/kg, po after 30 mins by ELISA; format: functional
[13] = Tmax in Crl:CD(SD) rat at 10 mg/kg, po; format: ADME, organism-based; set-up: dose 10 mg/kg, route oral; details: in vivo; outline: as §2
Caco-2 [14] = assay: Apparent permeability across apical to basolateral side of human Caco2 cells at 10 umol/L; format: ADME, cell-based; details: caco-2, 10 µM, in the assay text read “basolateral to apical” for “apical to basolateral”; outline: as §3
Rattus norvegicus [15] = assay: Increase of PTH level in rat plasma at 10 mg/kg, po after 2 hrs by ELISA; format: functional, organism-based; set-up: dose 10 mg/kg

Row | Structure (SMILES) | pIC50 [1] | solubility thermodynamic [2] [µg/mL] | further results
1 | CCC(CC)(NC(=O)c1cnn2c1NC(c1ccccc1)CC2(C)C)c1cccc(Cl)c1 (stereo not drawn) | 7.77 | – | –
2 | CCC(CC)(NC(=O)c1cnn2c1NC(c1ccccc1)CC2(C)C)c1ccc(C)cc1 (stereo not drawn) | 8.26 | 15.6 (≈ 36.2 µM) | microsomal CLint [3]: 164 µL/min/mg; microsomal CLint [4]: 122 µL/min/mg
3 | CCC(CC)(NC(=O)c1cnn2c1NC(c1ccccc1)CC2(C)C)c1ccc(OCc2ccccc2)cc1 (stereo not drawn) | 8.07 | 24.3 (≈ 46.5 µM) | microsomal CLint [3]: 24 µL/min/mg; microsomal CLint [4]: 48 µL/min/mg
4 | CCC(CC)(NC(=O)c1cnn2c1NC(c1ccccc1)CC2(C)C)c1ccc(C)cc1.Cl (racemic) | 8.31 | 140 | Activity (Rattus norvegicus [5]): 700 mg/cm3; Cmax [6]: 374 ng/mL; MRT [7]: 5.65 h; AUC(0-t) at 24 h [8]: 2460 ng·h/mL; Activity (Rattus norvegicus [9]): 660 mg/cm3; Activity (Rattus norvegicus [10]): 28.4 ng/mL; Papp (Caco-2 [11]): 58.9 10^-6 cm/s; Activity (Rattus norvegicus [12]): 120 pg/mL; Tmax [13]: 0.67 h; Papp (Caco-2 [14]): 42.7 10^-6 cm/s
5 | CCC(CC)(NC(=O)c1cnn2c1NC(c1ccccc1)CC2(C)C)c1ccccc1F (stereo not drawn) | 7.92 | – | –
6 | CCC(CC)(NC(=O)c1cnn2c1N[C@@H](c1ccccc1)CC2(C)C)c1ccc(C)cc1 | 8.64 | – | –
7 | O=C(NC(c1ccccc1)c1ccccc1)c1cnn2c1N[C@H](c1ccccc1)C[C@@H]2C(F)(F)F | 6.42 | – | –
8 | CCC(CC)(NC(=O)c1cnn2c1NC(c1ccccc1)CC2(C)C)c1ccc(C)cc1.CS(=O)(=O)O (stereo not drawn) | – | 118 | –
9 | CCC(CC)(NC(=O)c1cnn2c1NC(c1ccccc1)CC2(C)C)c1ccc(Cl)cc1.O=S(=O)(O)O (stereo not drawn) | – | 202 | –
10 | O=C(NCc1ccc(C(F)(F)F)cc1)c1cnn2c1N[C@H](c1ccccc1)C[C@@H]2C(F)(F)F | 5.54 | – | –
11 | CCC(CC)(NC(=O)c1cnn2c1N[C@H](c1ccccc1)CC2(C)C)c1ccc(C)cc1 | 7.51 | – | –
12 | CCC(CC)(NC(=O)c1cnn2c1NC(c1ccccc1)CC2(C)C)c1ccc(Cl)cc1.CS(=O)(=O)O (stereo not drawn) | – | 164 | –
13 | CC(=O)O.CCC(CC)(NC(=O)c1cnn2c1NC(c1ccccc1)CC2(C)C)c1ccc(Cl)cc1 (stereo not drawn) | – | 202 | –
14 | CC1(C)CC(c2ccccc2)Nc2c(C(=O)NC(c3ccc(C(F)(F)F)cc3)(C3CCCCC3)C3CCCCC3)cnn21 (stereo not drawn) | 6.82 | – | –
15 | CCC(CC)(NC(=O)c1cnn2c1NC(c1ccccc1)CC2(C)C)c1ccccc1 (stereo not drawn) | 8.47 | 22.3 (≈ 53.5 µM) | microsomal CLint [3]: 215 µL/min/mg; microsomal CLint [4]: 209 µL/min/mg
16 | CCC(CC)(NC(=O)c1cnn2c1NC(c1ccccc1)CC2(C)C)c1ccc(OC)cc1 (stereo not drawn) | 8.18 | 59.6 (≈ 133 µM) | microsomal CLint [3]: 158 µL/min/mg; microsomal CLint [4]: 67 µL/min/mg

Row | Structure (SMILES) | pIC50 [1] | solubility thermodynamic [2] [µg/mL] | further results
17 | CC(C)(NC(=O)c1cnn2c1NC(c1ccccc1)CC2(C)C)c1ccc(C(F)(F)F)cc1 (stereo not drawn) | 8.46 | – | –
18 | CCC(CC)(NC(=O)c1cnn2c1NC(c1ccccc1)CC2(C)C)c1ccc(OC(C)=O)cc1 (stereo not drawn) | 7.51 | – | –
19 | CCC(CC)(NC(=O)c1cnn2c1NC(c1ccccc1)CC2(C)C)c1ccc(C)cc1 (racemic) | – | – | Activity (Rattus norvegicus [15]): inactive
20 | CCOC(=O)c1ccc(C(CC)(CC)NC(=O)c2cnn3c2NC(c2ccccc2)CC3(C)C)cc1 (stereo not drawn) [listing 1 of 2 here] | – | – | microsomal CLint [3]: 138 µL/min/mg; microsomal CLint [4]: 91 µL/min/mg
21 | CCCCC(CCCC)(NC(=O)c1cnn2c1NC(c1ccccc1)CC2(C)C)c1ccc(C(F)(F)F)cc1 (stereo not drawn) | 7.64 | – | –
22 | CCC(CC)(NC(=O)c1cnn2c1NC(c1ccccc1)CC2(C)C)c1ccc(C(F)(F)F)cc1 (stereo not drawn) | 8.12 | 4.6 (≈ 9.49 µM) | microsomal CLint [3]: 13 µL/min/mg; microsomal CLint [4]: 14 µL/min/mg; Papp (Caco-2 [11]): 32.7 10^-6 cm/s; Papp (Caco-2 [14]): 24.2 10^-6 cm/s
23 | CCC(CC)(NC(=O)c1cnn2c1NC(c1ccccc1)CC2(C)C)c1cccc(F)c1 (stereo not drawn) | 7.60 | – | –
24 | CC(C)C(NC(=O)c1cnn2c1NC(c1ccccc1)CC2(C)C)(c1ccc(C(F)(F)F)cc1)C(C)C (stereo not drawn) | 7.52 | – | –
25 | CCOC(=O)c1ccc(C(CC)(CC)NC(=O)c2cnn3c2NC(c2ccccc2)CC3(C)C)cc1 (stereo not drawn) [listing 2 of 2 here] | 8.28 | 5.4 (≈ 11.1 µM) | –
26 | CCC(=O)Oc1ccc(C(CC)(CC)NC(=O)c2cnn3c2NC(c2ccccc2)CC3(C)C)cc1 (stereo not drawn) | 7.92 | – | –
27 | CCC(CC)(NC(=O)c1cnn2c1NC(c1ccccc1)CC2(C)C)c1ccc(COC(C)=O)cc1 (stereo not drawn) | 7.85 | – | –
28 | CCC(CC)(NC(=O)c1cnn2c1NC(c1ccccc1)CC2(C)C)c1ccc(Cl)cc1 (stereo not drawn) | 8.13 | 54 (≈ 120 µM) | microsomal CLint [3]: 57 µL/min/mg; microsomal CLint [4]: 18 µL/min/mg; Papp (Caco-2 [11]): 52.6 10^-6 cm/s; Papp (Caco-2 [14]): 36.8 10^-6 cm/s
29 | CCC(CC)(NC(=O)c1cnn2c1NC(c1ccccc1)CC2(C)C)c1ccc(Cl)cc1.Cl (stereo not drawn) | – | 126 | Cmax [6]: 374 ng/mL; MRT [7]: 5.65 h; AUC(0-t) at 24 h [8]: 2460 ng·h/mL; Tmax [13]: 0.67 h
30 | CCC(CC)(NC(=O)c1cnn2c1NC(c1ccccc1)CC2(C)C)c1ccc(F)cc1 (stereo not drawn) | 8.14 | 8.5 (≈ 19.6 µM) | microsomal CLint [3]: 129 µL/min/mg; microsomal CLint [4]: 89 µL/min/mg
31 | CCCC(CCC)(NC(=O)c1cnn2c1NC(c1ccccc1)CC2(C)C)c1ccc(C(F)(F)F)cc1 (stereo not drawn) | 8.36 | – | –
